Hits are enriched below; roughly 1.8% of the tested compounds scored in any of these assays.
hiPSC survival – enhancers of single-cell hiPSC survival, primary screen, ATPlite luminescence | 100% = ROCK inhibitor wells, 0% = DMSO | survival enhancement, % at 20 µM | 360,000 tested, 0.044% active | AID 602274, 2012; in the data active = survival enhancement above about 18%;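 note: cells exposed to compounds for 16 hours before the ATP read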
TRAIL sens C8 – viability loss with TRAIL in NB7+C8 cells, primary screen, TRAIL sensitizer project, cell-based, ATPlite luminescence | AID 624354, 2012 | 360,000 tested, 1% active | inhibition (viability loss, TRAIL sensitization), % at 10 µM;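 active = compounds causing at least 50% loss of cell viability in the single-dose screen, relative to plate controls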
MIN6 prolif-1 – inducers of MIN6 beta-cell proliferation, primary screen, ATP luminescence, uHTS; MIN6 cells proliferation, ATPlite luminescence, 48 h; cells starved in 0.2% serum; 100% = growth in 10% serum; 330,000 tested, 0.29% active; AID 2380, 2010; proliferation, % at 10 µM;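 active = compounds whose signal lies at least 3.5 SD above the mean of all wells on their plate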;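 note: 0% = DMSO-treated cells in low-serum medium and 100% = 10% serum control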
FLuc inh counter – firefly luciferase enzyme inhibitors, primary screen, artefact control for luciferase-based inhibitor screens, biochemical, luminescence, ATPLite; inhibition, % at 10 µM; AID 1006, 2008; 10 min; 200,000 tested, 1.5% active; Luciferin 4-monooxygenase (Photinus pyralis), P08659;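 active = inhibition above about 50% when tested at 10 µM, limit read from the data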
Target sequence (P08659 whole entry, looked up): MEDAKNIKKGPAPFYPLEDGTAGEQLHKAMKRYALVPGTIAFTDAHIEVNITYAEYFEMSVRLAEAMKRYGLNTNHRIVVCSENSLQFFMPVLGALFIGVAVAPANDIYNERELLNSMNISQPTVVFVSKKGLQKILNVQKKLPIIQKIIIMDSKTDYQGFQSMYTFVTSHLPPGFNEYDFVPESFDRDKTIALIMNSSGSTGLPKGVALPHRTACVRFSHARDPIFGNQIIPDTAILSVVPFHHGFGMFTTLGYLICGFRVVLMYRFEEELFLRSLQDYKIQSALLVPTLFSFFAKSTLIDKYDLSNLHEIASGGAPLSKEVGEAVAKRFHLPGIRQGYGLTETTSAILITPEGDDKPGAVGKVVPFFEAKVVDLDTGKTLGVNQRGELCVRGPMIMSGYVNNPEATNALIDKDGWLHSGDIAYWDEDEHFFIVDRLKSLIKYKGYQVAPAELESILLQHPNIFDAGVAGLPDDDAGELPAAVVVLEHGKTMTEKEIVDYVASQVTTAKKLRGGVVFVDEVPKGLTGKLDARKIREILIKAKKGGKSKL
PPC-1+TRAIL kill – compounds killing PPC-1 cancer cells with TRAIL present, primary screen, TRAIL potentiator project, ATPLite luminescence, uHTS. PPC-1 cells + TRAIL, ATPLite viability luminescence. 220,000 tested, 0.41% active. AID 1443, 2008. cell killing (% activity), % at 4 µM or 5 µM;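 active = cell killing above 50% in the first pass at 4 µM, then a duplicate retest at 5 µM averaging 50% or more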;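 note: plate controls were cells with TRAIL plus DMSO for no effect and medium-only wells lacking cells for full effect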
FLuc stim CS – FLuc activators, initial screening, artefact control for FLuc-dependent activation tests, biochemical, ATPlite luminescence; Luciferin 4-monooxygenase (Photinus pyralis), P08659; ATPlite luciferase biochemical, 10 min; 0 = ATP-free wells, 1 = DMSO control; activation factor at 10 µM; 200,000 tested, under 10 active; AID 1027, 2008;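 active = luciferase activation factor, scaled between plate controls, of at least 2 with compound at 10 µM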
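Assay system: Luciferase/luciferin detection reagent, cell-free biochemical luciferase assay / Read-out: luciferase activation / Benchmarks: No-ATP low control, compound-free enzyme-plus-ATP high control / Medium: PBS buffer for ATP / Detection: luminescence measurement of luciferase light output / Schedule: 10 min at ambient temperature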
PPC-1 tox – cytotoxicity in PPC-1 cells, confirmation, cytotoxicity control for TRAIL apoptosis potentiator project, cell-based, ATP content luminescence | shares compounds with PPC-1+TRAIL kill | PPC-1 viability, ATPlite luminescence, overnight | cytotoxicity, % at 5 µM | 1,200 tested, 50% active | AID 1447, 2008;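 active = reconfirmed compounds whose average cytotoxicity reaches 50% or more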;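 note: 0% = DMSO-treated cells and 100% = wells holding medium but no cells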
MIN6 prolif-2 – inducers of beta-cell proliferation in MIN6, confirmation, MIN6 cells, mouse; AID 463095, 2010; proliferation increase, % at 50 µM; ATPlite luminescence, 48 h; cells kept in 0.2% serum; scaled between 0.2% and 10% serum; 920 tested, under 10 active; shares compounds with MIN6 prolif-1;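 active = proliferation increase above 40% at any of the four tested concentrations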
Starred values were filed as active, the others as inactive; x = not tested or not shown.

SMILES	hiPSC survival	TRAIL sens C8	MIN6 prolif-1	FLuc inh counter	PPC-1+TRAIL kill	FLuc stim CS	PPC-1 tox	others
COc1ccc2[nH]c(C(=O)O)c(CCC(=O)O)c2c1	0	-9	-2	0	1	1	14
CCCn1cnc2scc(-c3ccc(C)cc3)c2c1=O	0	-8	14*	-7	11	1.1	x	MIN6 prolif-2=-2
CC(=O)Nc1ccc(NC(=O)c2nc(S(=O)(=O)Cc3ccccc3)ncc2Cl)cc1	0	16	-7	x	x	x	x
O=C(CCC1CCCCC1)NC1CCCCC1	0	11	-5	x	x	x	x
CCOC(=O)c1cnc2c(C)cccc2c1NCCc1ccc(OC)c(OC)c1	-2	-5	3	-3	12	1	x
CCc1c(C)sc(NC(=O)c2cc(CC(C)C)on2)c1C#N	0	-3	0	-8	2	1.1	-1
CCCCn1c(N)c(N(CCOC)C(=O)C2CCN(c3ncnc4sc(C)c(C)c34)CC2)c(=O)[nH]c1=O	2	-5	4	x	x	x	x
CC(C)C(NS(=O)(=O)c1cccc(C(F)(F)F)c1)C(=O)N1CCc2ccccc2C1 (centres undefined)	0	-2	0	x	x	x	x
O=C1c2ccccc2-c2nnc(-c3ccccc3)cc21	-6	75*	-7	81*	63*	0.2	65*
CCCCCCCCCC(=O)N1c2ccccc2NC(=O)C1CC(=O)Nc1ccc(C(=O)O)cc1 (centres undefined)	1	-5	-2	x	16	x	x
COc1ccc(CCNC(=O)CCN2C(=O)c3cccc4cccc(c34)C2=O)cc1OC	-1	-4	7.9*	-10	3	1.1	x	MIN6 prolif-2=0
COc1cccc2cc(C(=O)NC(C)c3ccccc3)c(=O)oc12 (centres undefined)	1	-8	-1	x	x	x	x
CCN(CC)C(=O)C1=C(C)NC(=S)NC1c1ccc(C)s1 (centres undefined)	0	4	-1	-6	-6	1.1	-13
COc1cccc(C(=O)/C=C2\NCCc3cc(OC)c(OC)cc32)c1	-1	-1	16*	x	x	x	x	MIN6 prolif-2=-4
CC(=O)Nc1ccc(C2C(=O)c3ccccc3C2=O)cc1	0	62*	-3	x	53*	x	54*
COc1cccc(C2NC(=O)NC(C)=C2C(=O)Nc2ccc(C)cc2)c1OC (centres undefined)	3	-4	5.4*	-9	-1	1.1	x	MIN6 prolif-2=1
COc1cnc(-c2ccccn2)nc1Sc1ccc(C)cc1	-3	29	-4	-7	9	1.1	x
CS(=O)(=O)c1ccc2nc(NC(=O)c3cccs3)sc2c1	-3	81*	-4	91*	75*	0.1	76*
O=C(O)C1CCCCC1C(=O)NCCc1ccccc1 (centres undefined)	-1	-5	-3	-7	8	1.1	6
COCC(C)n1c(C)cc(C(=O)COC(=O)c2ccc(N3CCCC3=O)cc2)c1C (centres undefined)	1	7	3	-2	-8	1	3
COc1ccc(-c2nc3ccc([N+](=O)[O-])cc3[nH]2)cc1	-2	20	x	44	24	0.6	x
O=C(Nc1ncccc1Cl)c1cc2ccccc2o1	0	38	-1	x	x	x	x
Cc1nc2sc(-c3ccccc3)cc2c(=O)n1N	-1	60*	-6	x	47	x	47
CCC(=O)Nc1cc(C(=O)O)ccc1Sc1ccc(C)cc1	0	-1	7.5*	-3	-8	1	x	MIN6 prolif-2=0
COc1ccc(NC(=O)CN2CCN(CC(=O)Nc3cc(OC)cc(OC)c3)CC2)cc1	-1	5	x	2	-2	1	4
CCN1C(=O)N(CC)C2C1N(C(C)=O)C(=O)N2C(C)=O (centres undefined)	3	-19	8.2*	-4	25	1	x	MIN6 prolif-2=-1
O=C(N/N=C/c1cccc2cccnc12)c1ccccc1O	0	41	-6	x	33	x	19
CCOc1cccc(C(=O)Nc2ccccc2OC(F)F)c1	-2	10	-1	-4	9	1	13

Assay outcomes deposited in PubChem by Sanford-Burnham Center for Chemical Genomics.
